# From paper PMC4137986 (Chemical Research in Toxicology, 2014)
# “Also recorded” adds a separate entry of the source. Read-outs that look alike come from different tables or passages of the source.
# Tests used:
# [1] = biological target: T1, P450 1A1 (Homo sapiens, UniProt P04798); assay: Time-dependent inhibition kinetics of P450 1A1; format: biochemical; details: for kinact: read-out: limiting kinact; for time-dependent inhibition of P450 1A1 (type of inhibition): time-course curves
# T1 sequence (P04798 1-512): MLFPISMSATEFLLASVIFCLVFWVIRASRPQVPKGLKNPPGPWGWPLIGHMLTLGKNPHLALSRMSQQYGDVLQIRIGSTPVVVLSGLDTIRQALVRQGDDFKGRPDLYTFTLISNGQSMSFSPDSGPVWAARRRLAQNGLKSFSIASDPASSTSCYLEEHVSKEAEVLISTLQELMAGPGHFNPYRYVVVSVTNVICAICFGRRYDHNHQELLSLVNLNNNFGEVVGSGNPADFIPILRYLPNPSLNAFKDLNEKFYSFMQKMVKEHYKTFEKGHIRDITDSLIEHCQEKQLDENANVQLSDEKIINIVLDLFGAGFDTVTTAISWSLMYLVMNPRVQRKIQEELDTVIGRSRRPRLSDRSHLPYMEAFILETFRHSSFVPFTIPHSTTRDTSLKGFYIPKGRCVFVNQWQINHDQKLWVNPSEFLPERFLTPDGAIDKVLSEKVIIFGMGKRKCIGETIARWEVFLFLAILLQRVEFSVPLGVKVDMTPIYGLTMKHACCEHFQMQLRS
# Procedure, shortened: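 Human P450 1A1 microsomes (1.6 nM) were used with 5 μM resorufin ethyl ether in pH 7.6 phosphate buffer, with the NADPH-regenerating system added to start the reaction at 37 °C. Product was monitored continuously for 6 min at several inhibitor concentrations. Progress curves were fitted to second-order polynomials, and their derivatives gave activity over time. Semilog plots gave t1/2 (0.693/kinact), and KI and limiting kinact came from Kitz–Wilson plots (1/kinact vs 1/[I]).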
# [2] = biological target: T1, P450 1A1; assay: NADPH-dependency assay; format: biochemical; details: for NADPH-dependency of the inhibition of P450 1A1: 5 min preincubation with vs without NADPH
# Procedure, shortened: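 Human P450 1A1 microsomes (1.6 nM final) were used in 0.1 M potassium phosphate pH 7.6 with MgCl2, with inhibitor in DMSO at 0.00625 or 0.1 μM. Preincubation was 5 min at 37 °C either with an NADPH-regenerating system, then started with 5 μM resorufin ethyl ether, or without NADPH, then started with regenerating system plus substrate. Resorufin time-course was read at ex 535/em 585 nm, 37 °C.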
# [3] = biological target: T1, P450 1A1; assay: P450 1A1-dependent deethylation of resorufin ethyl ether; format: biochemical
# [4] = biological target: T2, P450 1A2 (Homo sapiens, UniProt P05177); assay: P450 1A2-dependent demethylation of resorufin methyl ether; format: biochemical
# T2 sequence (P05177 1-516): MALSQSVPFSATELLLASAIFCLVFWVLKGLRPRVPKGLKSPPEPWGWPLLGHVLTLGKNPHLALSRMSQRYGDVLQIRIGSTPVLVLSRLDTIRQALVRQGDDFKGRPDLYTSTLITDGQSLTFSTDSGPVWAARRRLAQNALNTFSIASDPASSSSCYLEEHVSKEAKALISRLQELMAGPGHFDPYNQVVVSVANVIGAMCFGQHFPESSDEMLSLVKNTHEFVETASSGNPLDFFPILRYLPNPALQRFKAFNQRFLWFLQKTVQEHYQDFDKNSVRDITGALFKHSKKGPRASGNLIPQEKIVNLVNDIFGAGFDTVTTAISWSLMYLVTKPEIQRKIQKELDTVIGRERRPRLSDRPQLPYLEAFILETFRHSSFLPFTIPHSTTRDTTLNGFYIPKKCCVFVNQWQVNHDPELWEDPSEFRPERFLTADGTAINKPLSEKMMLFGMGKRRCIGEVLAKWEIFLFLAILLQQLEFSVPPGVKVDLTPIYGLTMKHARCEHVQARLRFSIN
# [5] = biological target: T3, P450 1A1 over P450 1A2 (Homo sapiens, UniProt P04798); assay: P450 1A1-dependent deethylation of resorufin ethyl ether; format: biochemical; details: human, recombinant human CYP1A1 and CYP1A2 supersomes, pH 7.6
# T3 sequence (P04798 1-512): T1 sequence (P04798 1-512)
# [6] = biological target: T1, P450 1A1; details: read-out: Ki of well-known P450 1A1 inhibitors; cited from earlier work
# [7] = biological target: T4, P450 1A2 over P450 1A1 (Homo sapiens, UniProt P05177); assay: P450 1A2-dependent demethylation of resorufin methyl ether; format: biochemical; details: human, recombinant human CYP1A1 and CYP1A2 supersomes, pH 7.6
# T4 sequence (P05177 1-516): T2 sequence (P05177 1-516)
# [8] = biological target: T5, P450 2B1 (Rattus norvegicus, UniProt P00176); assay: P450 2B1-dependent depentylation of resorufin pentyl ether; format: biochemical
# T5 sequence (P00176 1-491): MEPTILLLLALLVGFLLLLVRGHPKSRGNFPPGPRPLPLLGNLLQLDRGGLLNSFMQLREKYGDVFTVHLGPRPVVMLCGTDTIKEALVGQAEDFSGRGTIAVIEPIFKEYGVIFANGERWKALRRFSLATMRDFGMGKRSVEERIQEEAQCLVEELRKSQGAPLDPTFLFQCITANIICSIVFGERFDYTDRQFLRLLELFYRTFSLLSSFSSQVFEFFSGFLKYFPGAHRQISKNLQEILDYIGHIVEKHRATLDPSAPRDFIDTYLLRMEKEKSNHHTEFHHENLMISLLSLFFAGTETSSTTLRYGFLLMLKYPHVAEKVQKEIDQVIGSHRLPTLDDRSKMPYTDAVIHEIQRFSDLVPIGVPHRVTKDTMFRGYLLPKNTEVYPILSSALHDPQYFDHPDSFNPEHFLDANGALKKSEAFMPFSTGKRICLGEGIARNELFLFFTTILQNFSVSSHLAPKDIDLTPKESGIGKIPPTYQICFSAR
# Procedure, shortened: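 Rat P450 2B1 microsomes (5 nM final) were used in 0.1 M potassium phosphate pH 7.6 with MgCl2, with 5 μM resorufin pentyl ether in DMSO. Reactions were started with an NADPH-regenerating system (NADP+, glucose 6-phosphate, G6PDH) and run at 37 °C. Resorufin formation was followed continuously at ex 535/em 585 nm.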
SMILES,Ki [1] [nM],kinact [1] [s⁻¹],NADPH-dependency of the inhibition of P450 1A1 [2],effect of 5 min preincubation with NADPH on P450 1A1 activity ([2]; inhibitor 0.1 μM),Ki [3] [nM],Ki [4] [µM],Ki [8] [µM],time-dependent inhibition of P450 1A1 (type of inhibition) [1],effect of 5 min preincubation with NADPH on P450 1A1 activity ([2]; inhibitor 0.00625 μM),selectivity ratio at 6 min [5],Ki [6] [nM],selectivity ratio at 6 min [7]
"C#Cc1ccc2oc(-c3ccccc3)cc(=O)c2c1 [6EF, 6-Ethynylflavone]",43 ± 8,0.0055,exhibit NADPH-dependency,–,35,6.2,–,time- and concentration-dependently inhibit P450 1A1,complete inhibition,177,–,–
c1cc2ccc3cccc4ccc(c1)c2c34 [pyrene],–,–,–,–,–,–,–,–,–,–,~40,–
"O=c1cc(-c2ccccc2)oc2c1ccc1ccccc12 [αNF, α-naphthoflavone]",–,–,–,–,–,–,–,–,–,–,~40,–
"C#Cc1ccc(-c2cc(=O)c3ccccc3o2)cc1 [4′EF, 4′-Ethynylflavone]",56 ± 14,0.0055,exhibit NADPH-dependency,–,–,3.26,–,time- and concentration-dependently inhibit P450 1A1,complete inhibition,85,–,–
"C#Cc1ccccc1-c1cc(=O)c2ccccc2o1 [2′EF, 2′-Ethynylflavone]",–,–,does not NADPH-dependently inhibit P450 1A1,slight influence on enzymatic activity,1640,0.23,15.7,only a competitive inhibitor,–,–,–,7.2

# Further lines, with some results ahead:
Ki [1] [nM],kinact [1] [s⁻¹],NADPH-dependency of the inhibition of P450 1A1 [2],effect of 5 min preincubation with NADPH on P450 1A1 activity ([2]; inhibitor 0.1 μM),Ki [3] [nM],Ki [4] [µM],Ki [8] [µM],SMILES,time-dependent inhibition of P450 1A1 (type of inhibition) [1],effect of 5 min preincubation with NADPH on P450 1A1 activity ([2]; inhibitor 0.00625 μM),selectivity ratio at 6 min [5],Ki [6] [nM],selectivity ratio at 6 min [7]
510 ± 90,0.0011,exhibit NADPH-dependency,considerable inhibition,1230,–,–,"C#Cc1cccc2oc(-c3ccccc3)cc(=O)c12 [5EF, 5-Ethynylflavone]",time- and concentration-dependently inhibit P450 1A1,–,–,–,–
–,–,–,–,740,–,–,"C#Cc1ccc2cc(-c3ccccc3)c(=O)oc2c1 [7E3PC, 7-ethynyl-3-phenylcoumarin, reference compound]",–,–,–,–,–
35 ± 12,0.007,exhibit NADPH-dependency,–,–,–,–,"C#Cc1ccc2c(=O)cc(-c3ccccc3)oc2c1 [7EF, 7-Ethynylflavone]",time- and concentration-dependently inhibit P450 1A1,complete inhibition; also recorded: completely subvert the enzymatic activity,–,–,–
53 ± 7,0.00767,exhibit NADPH-dependency,–,–,–,–,"C#Cc1cccc(-c2cc(=O)c3ccccc3o2)c1 [3′EF, 3′-Ethynylflavone]",time- and concentration-dependently inhibit P450 1A1,complete inhibition; also recorded: completely subvert the enzymatic activity,–,–,–
